Test results taken from PMC10693208 (Evolutionary Bioinformatics Online, 2023).
Where “and” joins values, the source holds several entries; their conditions need not be identical. Equal values may be shown once. Read-outs that look alike come from different tables or passages of the source.

What was measured:
EGFR^WT = EGFR^WT (Homo sapiens, UniProt P00533); assay: In vitro EGFR kinase inhibition; assay type: biochemical
EGFR^T790M = EGFR^T790M (Homo sapiens, UniProt P00533, T790M); assay: In vitro EGFR kinase inhibition; assay type: biochemical
EGFR^T790M, sequence (P00533 25-1210 T790M): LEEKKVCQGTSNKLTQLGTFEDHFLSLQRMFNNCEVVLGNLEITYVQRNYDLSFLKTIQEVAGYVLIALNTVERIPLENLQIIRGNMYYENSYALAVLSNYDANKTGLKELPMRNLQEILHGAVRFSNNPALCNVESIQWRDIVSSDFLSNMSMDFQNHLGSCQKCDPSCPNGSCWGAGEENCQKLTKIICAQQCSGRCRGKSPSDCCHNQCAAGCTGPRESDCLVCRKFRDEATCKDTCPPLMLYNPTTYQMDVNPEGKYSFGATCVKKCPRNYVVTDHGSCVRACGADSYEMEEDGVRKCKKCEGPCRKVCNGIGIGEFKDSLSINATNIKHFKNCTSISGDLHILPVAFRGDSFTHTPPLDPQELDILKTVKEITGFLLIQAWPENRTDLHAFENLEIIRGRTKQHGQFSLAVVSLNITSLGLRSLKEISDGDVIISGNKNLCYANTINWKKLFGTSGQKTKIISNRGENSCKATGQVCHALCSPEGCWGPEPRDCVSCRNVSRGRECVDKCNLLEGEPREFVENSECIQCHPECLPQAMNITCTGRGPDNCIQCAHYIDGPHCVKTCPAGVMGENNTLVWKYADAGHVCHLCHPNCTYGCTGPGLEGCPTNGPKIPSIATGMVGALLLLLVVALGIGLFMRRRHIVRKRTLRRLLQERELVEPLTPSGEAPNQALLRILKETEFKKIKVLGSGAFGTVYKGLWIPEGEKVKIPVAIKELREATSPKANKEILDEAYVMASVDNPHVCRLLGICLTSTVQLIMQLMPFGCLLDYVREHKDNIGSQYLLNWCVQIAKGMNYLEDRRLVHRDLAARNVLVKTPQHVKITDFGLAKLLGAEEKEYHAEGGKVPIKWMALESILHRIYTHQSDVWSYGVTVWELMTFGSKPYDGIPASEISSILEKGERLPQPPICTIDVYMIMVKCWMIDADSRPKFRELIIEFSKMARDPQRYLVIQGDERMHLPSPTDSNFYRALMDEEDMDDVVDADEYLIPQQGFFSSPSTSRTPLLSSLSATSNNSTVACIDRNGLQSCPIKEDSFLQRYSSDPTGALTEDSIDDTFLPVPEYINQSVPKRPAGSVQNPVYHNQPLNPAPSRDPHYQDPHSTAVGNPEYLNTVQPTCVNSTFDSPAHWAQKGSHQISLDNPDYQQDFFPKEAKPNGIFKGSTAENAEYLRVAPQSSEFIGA

H1975 cells = assay: MTT cytotoxicity, H1975; assay type: cell-based; details: Homo sapiens, NCI-H1975, read-out: H1975 IC50
HCT-116 cells [1] = assay: MTT cytotoxicity, HCT-116; assay type: cell-based, human
HCT-116 cells [2] = assay: Flow cytometric analysis of apoptosis; assay type: cell-based, human
Casp3 = assay: RT-PCR, Casp3 level in HCT-116 cells; assay type: cell-based, human; details: HCT-116 treated with 23.3 µM, vs control cells = 1
Outline: (§1)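 Total RNA extracted from HCT-116 cells after test compound exposure using a commercial extraction kit. Transcript levels were measured by RT-PCR with SYBR Green master mix. Expression was compared with untreated control cells, taken as 1, and reported as fold change.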

Casp9 = assay: RT-PCR, Casp9 level in HCT-116 cells; assay type: cell-based, human; details: HCT-116 treated with 23.3 µM, vs control cells = 1
Outline: as §1

BAX = assay: RT-PCR, BAX level in HCT-116 cells; assay type: cell-based, human; details: HCT-116 treated with 23.3 µM, vs control cells = 1
Outline: as §1

Bcl-2 = assay: RT-PCR, Bcl-2 level in HCT-116 cells; assay type: cell-based, human
[3] = Homo sapiens, HCT-116, read-out: HCT-116 IC50, MTT, erlotinib as reference
[4] = read-out: HCT-116 IC50, MTT, erlotinib as reference

EGFR^WT, sequence (P00533 25-1210): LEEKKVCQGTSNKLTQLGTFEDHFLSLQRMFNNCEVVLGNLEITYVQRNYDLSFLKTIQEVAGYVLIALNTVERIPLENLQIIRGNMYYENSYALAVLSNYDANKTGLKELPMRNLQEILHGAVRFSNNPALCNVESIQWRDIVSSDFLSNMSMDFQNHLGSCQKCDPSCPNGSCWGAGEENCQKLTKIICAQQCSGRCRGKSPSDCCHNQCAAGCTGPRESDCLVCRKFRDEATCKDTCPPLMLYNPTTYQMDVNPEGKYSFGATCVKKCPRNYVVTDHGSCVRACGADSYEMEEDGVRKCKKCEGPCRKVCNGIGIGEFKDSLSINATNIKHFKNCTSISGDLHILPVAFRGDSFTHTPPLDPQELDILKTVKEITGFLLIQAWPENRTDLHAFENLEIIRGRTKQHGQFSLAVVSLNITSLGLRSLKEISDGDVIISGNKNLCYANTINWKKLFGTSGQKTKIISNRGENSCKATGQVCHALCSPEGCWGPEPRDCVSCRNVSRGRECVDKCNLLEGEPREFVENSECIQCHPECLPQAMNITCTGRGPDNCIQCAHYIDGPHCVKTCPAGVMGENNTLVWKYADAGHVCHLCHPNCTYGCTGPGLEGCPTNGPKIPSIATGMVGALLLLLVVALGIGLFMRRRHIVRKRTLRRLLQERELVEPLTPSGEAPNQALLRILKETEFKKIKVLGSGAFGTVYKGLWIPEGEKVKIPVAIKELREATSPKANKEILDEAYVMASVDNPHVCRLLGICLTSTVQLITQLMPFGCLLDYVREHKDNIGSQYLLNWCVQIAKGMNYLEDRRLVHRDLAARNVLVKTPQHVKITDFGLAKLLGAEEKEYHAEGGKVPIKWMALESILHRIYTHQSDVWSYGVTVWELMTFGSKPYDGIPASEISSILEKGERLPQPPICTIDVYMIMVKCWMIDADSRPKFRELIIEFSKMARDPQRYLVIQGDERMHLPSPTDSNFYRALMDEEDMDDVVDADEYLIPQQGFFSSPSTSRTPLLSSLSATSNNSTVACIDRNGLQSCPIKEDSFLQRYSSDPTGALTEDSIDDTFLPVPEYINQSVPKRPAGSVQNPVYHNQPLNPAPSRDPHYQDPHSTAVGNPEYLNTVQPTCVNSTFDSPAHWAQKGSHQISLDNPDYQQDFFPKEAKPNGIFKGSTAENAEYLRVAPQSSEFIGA

## Cn1cnc2c1c(=O)n(CC(=O)Nc1c(Cl)cccc1Cl)c(=O)n2C [Compound T-1-DOCA, N-(2,6-Dichlorophenyl)-2-(3,7-dimethyl-2,6-dioxo-2,3,6,7-tetrahydro-1H-purin-1-yl)acetamide]
EGFR^WT
  IC50: 0.0569 µM
EGFR^T790M
  IC50: 0.269 µM
H1975 cells
  IC50: 14.1 µM
HCT-116 cells [1]; [3]
  IC50: 23.4 µM
HCT-116 cells [1]; SI = IC50 normal cells (Vero) / IC50 cancer cells
  selectivity index (SI), HCT-116: 4.1
HCT-116 cells [1]; [4]
  IC50: 23.3 µM
HCT-116 cells [2]; HCT-116
  increase of the total percentage of apoptotic cells vs control: ~10 folds
HCT-116 cells [2]; HCT-116, 72 h, Annexin V/PI
  Apoptosis, Early: 8.55%
  Apoptosis, Late: 18.07%
  Necrosis: 3.09%
Casp3
  RT-PCR Fold change Casp3: 3.8 and 3.829
Casp9
  RT-PCR Fold change Casp9: 2.2 and 2.238
BAX
  RT-PCR Fold change BAX: 5.522
Bcl-2; HCT-116, reduction factor
  Bcl-2 reduction compared to the control: 2 fold
Bcl-2; HCT-116 treated with 23.3 µM, vs control cells = 1
  RT-PCR Fold change Bcl-2: 0.521

## C#Cc1cccc(Nc2ncnc3cc(OCCOC)c(OCCOC)cc23)c1 [Erlotinib, reference compound]
HCT-116 cells [1]; [3]
  IC50: 17.8 µM
HCT-116 cells [1]; [4]
  IC50: 17.9 µM
